{"source": "ChEMBL document CHEMBL1142402", "about": "“Synthesis of curcumin mimics with multidrug resistance reversal activities” (Bioorg Med Chem, 2008)", "key": {"[1]": {"assay": "Cytotoxicity against multidrug resistant P-gp expressing human KBV20C cells assessed as cell viability at 10 uM after 48 hrs by MTS assay", "type": "functional", "conditions": "read-out: Activity", "how_it_was_run": "(§1)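 KB (P-gp-negative) and KBV20C (P-gp-expressing) cells were grown in RPMI 1640 with 10% FBS and 1% penicillin/streptomycin. KBV20C cells were maintained with 20 nM vincristine. Cells were exposed to each compound at 10 µM for 48 h. Viability (%) was read by MTS. Values are means ± standard deviation of three experiments.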"}, "KB [2]": {"test_system": "KB", "assay": "Cytotoxicity against human KB cells assessed as cell viability at 10 uM after 48 hrs by MTS assay", "type": "functional", "conditions": "read-out: Activity", "how_it_was_run": "as §1"}, "[3]": {"assay": "Cytotoxicity against multidrug resistant P-gp expressing human KBV20C cells assessed as cell viability in presence of vincristine by MTS assay", "type": "functional, cell-based"}, "[4]": {"assay": "Cytotoxicity against multidrug resistant P-gp expressing human KBV20C cells assessed as cell viability in presence of paclitaxel by MTS assay", "type": "functional, cell-based"}, "KBV20C": {"test_system": "KBV20C", "assay": "Inhibition of Pgp in multidrug resistant human KBV20C cells assessed as increase in intracellular accumulation of Rh123", "type": "cell-based", "how_it_was_run": "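They were then incubated a further 3 h with Rh123 and washed with PBS. Mean intracellular Rh123 fluorescence was measured by flow cytometry and expressed relative to control. Values are means ± SD of three independent experiments, compared by Student's t-test.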"}, "[5]": {"assay": "Cytotoxicity against multidrug resistant P-gp expressing human KBV20C cells assessed as cell viability after 48 hrs by MTS assay", "type": "functional, cell-based"}, "KB [6]": {"test_system": "KB", "assay": "Cytotoxicity against human KB cells assessed as cell viability after 48 hrs by MTS assay", "type": "functional, cell-based"}}, "note": "Active and inactive are the calls of the source. The rule behind the calls is not given here."}
{"smiles": "CCCC(=O)Nc1cccc(C(=O)/C=C/c2ccc(O)c(OC)c2)c1", "values": [{"measurement": "viability at 10 µM", "setting": "[1]", "value": 80.8, "unit": "%"}, {"measurement": "viability at 10 µM", "setting": "KB [2]", "value": 77.1, "unit": "%"}, {"measurement": "IC50", "setting": "[3]", "value": 2890, "unit": "nM"}, {"measurement": "IC50", "setting": "[4]", "value": 210, "unit": "nM"}]}
{"smiles": "COc1cc(/C=C/C(=O)CC(=O)/C=C/c2ccc(O)c(OC)c2)ccc1O", "note": "[CURCUMIN]", "values": [{"measurement": "viability at 10 µM", "setting": "[1]", "value": 93.1, "unit": "%"}, {"measurement": "viability at 10 µM", "setting": "KB [2]", "value": 89.2, "unit": "%"}, {"measurement": "IC50", "setting": "[3]", "value": 820, "unit": "nM"}, {"measurement": "IC50", "setting": "[4]", "value": 420, "unit": "nM"}]}
{"smiles": "COc1cc(/C=C/C(=O)c2cccc(NC(=O)c3ccccc3)c2)ccc1O", "values": [{"measurement": "viability at 10 µM", "setting": "[1]", "value": 85.5, "unit": "%"}, {"measurement": "viability at 10 µM", "setting": "KB [2]", "value": 89.5, "unit": "%"}, {"measurement": "IC50", "setting": "[3]", "value": 3820, "unit": "nM"}, {"measurement": "IC50", "setting": "[4]", "value": 420, "unit": "nM"}]}
{"smiles": "COc1cc(/C=C/C(=O)c2cccc(NC(=O)C(C)C)c2)ccc1O", "values": [{"measurement": "viability at 10 µM", "setting": "[1]", "value": 67.7, "unit": "%"}, {"measurement": "viability at 10 µM", "setting": "KB [2]", "value": 67.5, "unit": "%"}, {"measurement": "IC50", "setting": "[3]", "value": 2920, "unit": "nM"}, {"measurement": "IC50", "setting": "[4]", "value": 240, "unit": "nM"}]}
{"smiles": "COc1cc(/C=C/C(=O)c2cccc(NC(=O)c3ccc(Cl)c(Cl)c3)c2)ccc1O", "values": [{"measurement": "Activity", "setting": "KBV20C", "value": "Active"}, {"measurement": "viability at 10 µM", "setting": "[1]", "value": 72.6, "unit": "%"}, {"measurement": "viability at 10 µM", "setting": "KB [2]", "value": 78.3, "unit": "%"}, {"measurement": "IC50", "setting": "[3]", "value": 850, "unit": "nM"}, {"measurement": "IC50", "setting": "[4]", "value": 26, "unit": "nM"}]}
{"smiles": "COc1cc(/C=C/C(=O)c2cccc(NC(=O)c3ccc(Cl)cc3Cl)c2)ccc1O", "values": [{"measurement": "viability at 10 µM", "setting": "[1]", "value": 94.6, "unit": "%"}, {"measurement": "viability at 10 µM", "setting": "KB [2]", "value": 98.3, "unit": "%"}, {"measurement": "IC50", "setting": "[3]", "value": 720, "unit": "nM"}, {"measurement": "IC50", "setting": "[4]", "value": 45, "unit": "nM"}]}
{"smiles": "CC(=O)O[C@H]1C(=O)[C@@]2(C)[C@H]([C@H](OC(=O)c3ccccc3)[C@]3(O)C[C@H](OC(=O)[C@H](O)[C@@H](NC(=O)c4ccccc4)c4ccccc4)C(C)=C1C3(C)C)[C@]1(OC(C)=O)CO[C@@H]1C[C@@H]2O", "note": "[PACLITAXEL]", "values": [{"measurement": "IC50", "setting": "[5]", "value": 1440, "unit": "nM"}, {"measurement": "IC50", "setting": "KB [6]", "value": 4.2, "unit": "nM"}]}
{"smiles": "COc1cc(/C=C/C(=O)c2cccc(NC(C)=O)c2)ccc1O", "values": [{"measurement": "viability at 10 µM", "setting": "[1]", "value": 92.4, "unit": "%"}, {"measurement": "viability at 10 µM", "setting": "KB [2]", "value": 98.2, "unit": "%"}, {"measurement": "IC50", "setting": "[3]", "value": 1260, "unit": "nM"}, {"measurement": "IC50", "setting": "[4]", "value": 720, "unit": "nM"}]}
{"smiles": "COc1cc(/C=C/C(=O)c2cccc(N)c2)ccc1O", "values": [{"measurement": "viability at 10 µM", "setting": "[1]", "value": 99.4, "unit": "%"}, {"measurement": "viability at 10 µM", "setting": "KB [2]", "value": 97.6, "unit": "%"}, {"measurement": "IC50", "setting": "[3]", "value": 1260, "unit": "nM"}, {"measurement": "IC50", "setting": "[4]", "value": 830, "unit": "nM"}]}
{"smiles": "COc1cc(/C=C/C(=O)c2cccc(NC(=O)c3ccc(Cl)cc3)c2)ccc1O", "values": [{"measurement": "Activity", "setting": "KBV20C", "value": "Active"}, {"measurement": "viability at 10 µM", "setting": "[1]", "value": 96.6, "unit": "%"}, {"measurement": "viability at 10 µM", "setting": "KB [2]", "value": 95.7, "unit": "%"}, {"measurement": "IC50", "setting": "[3]", "value": 480, "unit": "nM"}, {"measurement": "IC50", "setting": "[4]", "value": 63, "unit": "nM"}]}
{"smiles": "COC(=O)CC(=O)Nc1cccc(C(=O)/C=C/c2ccc(O)c(OC)c2)c1", "values": [{"measurement": "viability at 10 µM", "setting": "[1]", "value": 106, "unit": "%"}, {"measurement": "viability at 10 µM", "setting": "KB [2]", "value": 72.9, "unit": "%"}, {"measurement": "IC50", "setting": "[3]", "value": 3810, "unit": "nM"}, {"measurement": "IC50", "setting": "[4]", "value": 320, "unit": "nM"}]}
{"smiles": "COc1ccc(CCN(C)CCC[C@](C#N)(c2ccc(OC)c(OC)c2)C(C)C)cc1OC", "values": [{"measurement": "Activity", "setting": "KBV20C", "value": "Active"}]}
{"smiles": "COc1cc(/C=C/C(=O)c2cccc(NC(=O)c3cccs3)c2)ccc1O", "values": [{"measurement": "viability at 10 µM", "setting": "[1]", "value": 83.6, "unit": "%"}, {"measurement": "viability at 10 µM", "setting": "KB [2]", "value": 74.7, "unit": "%"}, {"measurement": "IC50", "setting": "[3]", "value": 1410, "unit": "nM"}, {"measurement": "IC50", "setting": "[4]", "value": 180, "unit": "nM"}]}
{"smiles": "COc1cc(/C=C/C(=O)c2cccc(NC(=O)c3c(Cl)cccc3Cl)c2)ccc1O", "values": [{"measurement": "viability at 10 µM", "setting": "[1]", "value": 75.3, "unit": "%"}, {"measurement": "viability at 10 µM", "setting": "KB [2]", "value": 93.7, "unit": "%"}, {"measurement": "IC50", "setting": "[3]", "value": 1230, "unit": "nM"}, {"measurement": "IC50", "setting": "[4]", "value": 100, "unit": "nM"}]}
{"smiles": "CCOC(=O)C(=O)Nc1cccc(C(=O)/C=C/c2ccc(O)c(OC)c2)c1", "values": [{"measurement": "viability at 10 µM", "setting": "[1]", "value": 103, "unit": "%"}, {"measurement": "viability at 10 µM", "setting": "KB [2]", "value": 84.7, "unit": "%"}, {"measurement": "IC50", "setting": "[3]", "value": 3310, "unit": "nM"}, {"measurement": "IC50", "setting": "[4]", "value": 1090, "unit": "nM"}]}
{"smiles": "COc1cc(/C=C/C(=O)c2cccc(NC(=O)c3ccco3)c2)ccc1O", "values": [{"measurement": "viability at 10 µM", "setting": "[1]", "value": 77.6, "unit": "%"}, {"measurement": "viability at 10 µM", "setting": "KB [2]", "value": 60.2, "unit": "%"}, {"measurement": "IC50", "setting": "[3]", "value": 1440, "unit": "nM"}, {"measurement": "IC50", "setting": "[4]", "value": 210, "unit": "nM"}]}
{"smiles": "CC[C@]1(O)C[C@H]2CN(CCc3c([nH]c4ccccc34)[C@@](C(=O)OC)(c3cc4c(cc3OC)N(C=O)[C@H]3[C@@](O)(C(=O)OC)[C@H](OC(C)=O)[C@]5(CC)C=CCN6CC[C@]43[C@@H]65)C2)C1", "note": "[VINCRISTINE]", "values": [{"measurement": "IC50", "setting": "[5]", "value": 5720, "unit": "nM"}, {"measurement": "IC50", "setting": "KB [6]", "value": 7.9, "unit": "nM"}]}
{"smiles": "COc1cc(/C=C/C(=O)c2cccc(NC(=O)c3cc(Cl)cc(Cl)c3)c2)ccc1O", "values": [{"measurement": "Activity", "setting": "KBV20C", "value": "Active"}, {"measurement": "viability at 10 µM", "setting": "[1]", "value": 70.3, "unit": "%"}, {"measurement": "viability at 10 µM", "setting": "KB [2]", "value": 68.7, "unit": "%"}, {"measurement": "IC50", "setting": "[3]", "value": 410, "unit": "nM"}, {"measurement": "IC50", "setting": "[4]", "value": 22, "unit": "nM"}]}
